Values after ≈ are worked out from the molar mass of the structure shown.
How the values were obtained:
[1] = tested on: Vesicular stomatitis virus; test: Antiviral activity against Vesicular stomatitis virus infected in human HeLa cells assessed as reduction in virus-induced cytopathic effect incubated for 3 to 6 days by light microscopic analysis; format: functional, organism-based
Method in brief: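 CPE reduction assay: virus and serial compound dilutions added together to subconfluent HeLa (vesicular stomatitis, Coxsackie B4, respiratory syncytial) or Vero (Coxsackie B4, Sindbis, Punta Toro) cultures. Incubated 3–6 days at 37 °C. Mean ± SEM of three independent tests.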

[2] = tested on: Coxsackievirus B4; test: Antiviral activity against Human coxsackievirus B4 infected in human HeLa cells assessed as reduction in virus-induced cytopathic effect incubated for 3 to 6 days by light microscopic analysis; format: functional, organism-based; conditions: Enterovirus B
Method in brief: (§1)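 CPE reduction assay: virus and serial compound dilutions added together to subconfluent HeLa (vesicular stomatitis, Coxsackie B4, respiratory syncytial) or Vero (Coxsackie B4, Sindbis, Punta Toro) cultures. Incubated 3–6 days at 37 °C. […] Mean ± SEM of three independent tests.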

[3] = tested on: Respiratory syncytial virus; test: Antiviral activity against Respiratory syncytial virus infected in human HeLa cells assessed as reduction in virus-induced cytopathic effect incubated for 3 to 6 days by light microscopic analysis; format: functional, organism-based; method in brief: as §1
[4] = Cytotoxicity against human HeLa cells assessed as changes in cell morphology incubated for 3 to 6 days by light microscopic analysis; format: cell-based; conditions: time 3-6 day
Method in brief: (§2)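 Uninfected subconfluent cells (Vero or HeLa, as named) exposed to serial compound dilutions in parallel with the CPE assays, 37 °C, 3–6 days. Cell morphology examined by light microscopy; MCC = minimal concentration causing microscopically detectable changes in morphology.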

[5] = tested on: Human respirovirus 3; test: Antiviral activity against Human parainfluenza virus 3 infected in African green monkey Vero cells assessed as reduction in virus-induced cytopathic effect incubated for 3 to 6 days by light microscopic analysis; format: functional, organism-based; conditions: Human respirovirus 3, Vero
[6] = tested on: Mammalian orthoreovirus 1; test: Antiviral activity against Mammalian orthoreovirus 1 infected in African green monkey Vero cells assessed as reduction in virus-induced cytopathic effect incubated for 3 to 6 days by light microscopic analysis; format: functional, organism-based; conditions: Mammalian orthoreovirus 1, Vero
[7] = tested on: Sindbis virus; test: Antiviral activity against Sindbis virus infected in African green monkey Vero cells assessed as reduction in virus-induced cytopathic effect incubated for 3 to 6 days by light microscopic analysis; format: functional, organism-based; method in brief: as §1
[8] = tested on: Coxsackievirus B4; test: Antiviral activity against Human coxsackievirus B4 infected in African green monkey Vero cells assessed as reduction in virus-induced cytopathic effect incubated for 3 to 6 days by light microscopic analysis; format: functional, organism-based; conditions: Enterovirus B; method in brief: as §1
[9] = tested on: Punta Toro virus; test: Antiviral activity against Punta Toro virus infected in African green monkey Vero cells assessed as reduction in virus-induced cytopathic effect incubated for 3 to 6 days by light microscopic analysis; format: functional, organism-based; method in brief: as §1
[10] = Cytotoxicity against African green monkey Vero cells assessed as changes in cell morphology incubated for 3 to 6 days by light microscopy; format: cell-based; conditions: chlorocebus sabaeus, time 3-6 day; method in brief: as §2
[11] = tested on: Human alphaherpesvirus 1; test: Antiviral activity against Herpes simplex virus 1 infected in human HEL cells assessed as reduction in virus-induced cytopathic effect incubated for 3 to 6 days by light microscopic analysis; format: functional, cell-based; conditions: Human alphaherpesvirus 1, HEL
[12] = tested on: Human alphaherpesvirus 2; test: Antiviral activity against Herpes simplex virus 2 infected in human HEL cells assessed as reduction in virus-induced cytopathic effect incubated for 3 to 6 days by light microscopic analysis; format: functional, cell-based; conditions: Human alphaherpesvirus 2, HEL
[13] = tested on: Vaccinia virus; test: Antiviral activity against Vaccinia virus infected in human HEL cells assessed as reduction in virus-induced cytopathic effect incubated for 3 to 6 days by light microscopic analysis; format: functional, organism-based; conditions: Orthopoxvirus vaccinia
[14] = tested on: Human immunodeficiency virus 1; test: Antiviral activity against Human immunodeficiency virus 1 infected in human MT4 cells assessed as reduction in virus-induced cytopathic effect incubated for 3 to 6 days by light microscopic analysis; format: functional, organism-based; conditions: Human immunodeficiency virus 1, MT4
[15] = tested on: Human immunodeficiency virus 2; test: Antiviral activity against Human immunodeficiency virus 2 infected in human MT4 cells assessed as reduction in virus-induced cytopathic effect incubated for 3 to 6 days by light microscopic analysis; format: functional, organism-based; conditions: Human immunodeficiency virus 2, MT4
[16] = tested on: Influenza A virus; test: Antiviral activity against influenza A virus infected in dog MDCK cells assessed as reduction in virus-induced cytopathic effect incubated for 3 to 6 days by light microscopic analysis; format: functional, organism-based
Method in brief: (§3)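 MDCK cells, subconfluent, received influenza A or B virus together with serial compound dilutions. Incubated 3–6 days at 35 °C.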

[17] = tested on: Influenza B virus; test: Antiviral activity against influenza B virus infected in dog MDCK cells assessed as reduction in virus-induced cytopathic effect incubated for 3 to 6 days by light microscopic analysis; format: functional, organism-based; method in brief: as §3
[18] = tested on: Feline coronavirus; test: Antiviral activity against Feline coronavirus infected in cat CRFK cells assessed as reduction in virus-induced cytopathic effect incubated for 3 to 6 days by light microscopic analysis; format: functional, organism-based; conditions: Alphacoronavirus 1, CRFK
[19] = tested on: Felid alphaherpesvirus 1; test: Antiviral activity against Feline herpesvirus infected in cat CRFK cells assessed as reduction in virus-induced cytopathic effect incubated for 3 to 6 days by light microscopic analysis; format: functional, organism-based; conditions: Felid alphaherpesvirus 1, CRFK
[20] = Cytotoxicity against human HEL cells assessed as changes in cell morphology incubated for 3 to 6 days by light microscopy; format: cell-based; conditions: time 3-6 day
Method in brief: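 Human embryonic lung fibroblasts incubated with serial compound dilutions alongside the antiviral assays, 37 °C, 3–6 days. Morphology inspected by light microscopy; minimal cytotoxic concentration taken as lowest concentration giving minimal morphological change.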

[21] = Cytotoxicity against cat CRFK cells assessed as reduction in cell viability incubated for 3 to 6 days by MTS assay; format: cell-based, Felis catus; conditions: crfk, time 3-6 day
Method in brief: (§4)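 CRFK or MT4 cells were exposed to serial compound dilutions alongside the antiviral assays for 3–6 days at 37 °C.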

[22] = tested on: MT4; test: Cytotoxicity against human MT4 cells assessed as reduction in cell viability incubated for 3 to 6 days by MTS assay; format: cell-based; conditions: time 3-6 day; method in brief: as §4
[23] = Cytotoxicity against dog MDCK cells assessed as changes in cell morphology incubated for 3 to 6 days by light microscopy; format: cell-based, Canis lupus familiaris; conditions: time 3-6 day
[24] = Selectivity index, ratio of MCC for human HeLa cells to EC50 for Human coxsackievirus B4 infected in human HeLa cells; format: toxicity, cell-based
Method in brief: (§5)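 HeLa cells infected concurrently with addition of serial compound dilutions, 3–6 days at 37 °C. CPE inhibition scored microscopically for EC50; MCC from minimal alteration of cell morphology by microscopy; index = MCC divided by EC50.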

[25] = Selectivity index, ratio of MCC for African green monkey Vero cells to EC50 for Human coxsackievirus B4 infected in African green monkey Vero cells; format: toxicity
[26] = Selectivity index, ratio of MCC for human HeLa cells to EC50 for Respiratory syncytial virus infected in human HeLa cells; format: toxicity, cell-based; method in brief: as §5
[27] = Selectivity index, ratio of MCC for African green monkey Vero cells to EC50 for Sindbis virus infected in African green monkey Vero cells; format: toxicity

Row | Structure (SMILES) | EC50 [1] [µg/mL] | EC50 [2] | EC50 [3] | MCC [4] | EC50 [5] | EC50 [6] | EC50 [8] | EC50 [9] [µg/mL] | MCC [10] | EC50 [11] [µg/mL] | EC50 [12] [µg/mL] | EC50 [13] [µg/mL] | EC50 [14] [µg/mL] | EC50 [15] [µg/mL] | EC50 ([16]; Influenza A virus, MDCK) [µg/mL] | EC50 [17] [µg/mL] | EC50 [18] [µg/mL] | EC50 [19] [µg/mL] | MCC [20] | CC50 [21] [µg/mL] | also measured
1 | O=C(NNC(=S)NCc1ccccc1)c1[nH]c2ccc(F)cc2c1-c1ccccc1 | > 100 | > 100 µg/mL | > 100 µg/mL | 4 µg/mL | > 100 µg/mL | > 100 µg/mL | > 100 µg/mL | > 100 | 10 µg/mL | > 100 | > 100 | > 100 | > 100 | > 100 | > 100 | > 100 | > 100 | > 100 | > 10 µg/mL | 1.9 (≈ 4.54 µM) | EC50 [7]: > 100 µg/mL; CC50 [22]: 11 µg/mL (≈ 26.3 µM)
2 | O=C(NNC(=S)NCCc1ccccc1)c1[nH]c2ccc(F)cc2c1-c1ccccc1 | > 100 | > 100 µg/mL | > 100 µg/mL | 4 µg/mL | > 100 µg/mL | > 100 µg/mL | > 100 µg/mL | > 100 | 10 µg/mL | > 100 | > 100 | > 100 | > 100 | > 100 | > 100 | > 100 | > 100 | > 100 | 10 µg/mL | 1.9 (≈ 4.39 µM) | EC50 [7]: > 100 µg/mL; MCC [23]: 2 µg/mL; CC50 [22]: 11 µg/mL (≈ 25.4 µM)
3 | CNC(=S)NNC(=O)c1[nH]c2ccc(F)cc2c1-c1ccccc1 | > 100 | 2.1 µg/mL | > 100 µg/mL | 20 µg/mL | > 100 µg/mL | > 100 µg/mL | 1.7 µg/mL | > 100 | 20 µg/mL | > 100 | > 100 | > 100 | > 100 | > 100 | > 100 | > 100 | > 100 | > 100 | 20 µg/mL | 7.5 (≈ 21.9 µM) | selectivity ratio [24]: 9; EC50 [7]: > 100 µg/mL; selectivity ratio [25]: 12; MCC [23]: 20 µg/mL; CC50 [22]: 18 µg/mL (≈ 52.6 µM)
4 | CN1C(=O)CS/C1=N\NC(=O)c1[nH]c2ccc(F)cc2c1-c1ccccc1 | > 100 | > 100 µg/mL | > 100 µg/mL |  | > 100 µg/mL | > 100 µg/mL | > 100 µg/mL | > 100 | 20 µg/mL | > 100 | > 100 | > 100 | > 100 | > 100 | > 100 | > 100 | > 100 | > 100 | > 100 µg/mL | > 100 | EC50 [7]: > 100 µg/mL; CC50 [22]: > 125 µg/mL
5 | CCCNC(=S)NNC(=O)c1[nH]c2ccc(F)cc2c1-c1ccccc1 | > 100 | 1.1 µg/mL | ≥ 2.3 µg/mL | 20 µg/mL | > 100 µg/mL | > 100 µg/mL | 1.8 µg/mL | > 100 |  | > 100 | > 100 | > 100 | > 100 | > 100 | > 100 | > 100 | > 100 | > 100 | 20 µg/mL | 9.7 (≈ 26.2 µM) | selectivity ratio [24]: 18; selectivity ratio [26]: ≥ 9; EC50 [7]: 6.5 µg/mL (≈ 17.5 µM); selectivity ratio [27]: 15; selectivity ratio [25]: 56; MCC [23]: 0.8 µg/mL; CC50 [22]: 11 µg/mL (≈ 29.7 µM)
6 | C=CCNC(=S)NNC(=O)c1[nH]c2ccc(F)cc2c1-c1ccccc1 | > 100 | 1.5 µg/mL | ≥ 4 µg/mL | 20 µg/mL | > 100 µg/mL | > 100 µg/mL | 2 µg/mL | > 100 | 20 µg/mL | > 100 | > 100 | > 100 | > 100 | > 100 | > 100 | > 100 | > 100 | > 100 | 20 µg/mL | 8.6 (≈ 23.3 µM) | selectivity ratio [24]: 13; selectivity ratio [26]: ≥ 5; EC50 [7]: ≥ 4 µg/mL; selectivity ratio [27]: ≥ 5; selectivity ratio [25]: 10; MCC [23]: 4 µg/mL
7 | CCCCNC(=S)NNC(=O)c1[nH]c2ccc(F)cc2c1-c1ccccc1 | > 100 | > 100 µg/mL | > 100 µg/mL | 4 µg/mL | > 100 µg/mL | > 100 µg/mL | > 100 µg/mL | > 100 | 10 µg/mL | > 100 | > 100 | > 100 | > 100 | > 100 | > 100 | > 100 | > 100 | > 100 | > 10 µg/mL | 1.4 (≈ 3.64 µM) | EC50 [7]: > 100 µg/mL; MCC [23]: 10 µg/mL; CC50 [22]: 11 µg/mL (≈ 28.6 µM)
8 | CCNC(=S)NNC(=O)c1[nH]c2ccc(F)cc2c1-c1ccccc1 | > 100 | 0.87 µg/mL | ≥ 4 µg/mL | 20 µg/mL | > 100 µg/mL | > 100 µg/mL | 0.4 µg/mL | > 100 | 20 µg/mL | > 100 | > 100 | > 100 | > 100 | > 100 | > 100 | > 100 | > 100 | > 100 | 20 µg/mL | 2.9 (≈ 8.14 µM) | selectivity ratio [24]: 23; selectivity ratio [26]: ≥ 5; selectivity ratio [27]: 6; selectivity ratio [25]: 50; MCC [23]: 4 µg/mL; CC50 [22]: 14 µg/mL (≈ 39.3 µM)
9 | NC(=O)c1ncn([C@@H]2O[C@H](CO)[C@@H](O)[C@H]2O)n1 [RIBAVIRIN] |  | 61 µM | 15 µM | > 250 µM | > 250 µM | > 250 µM | > 250 µM |  | > 250 µM |  |  |  |  |  |  |  |  |  | > 250 µM |  | EC50 ([16]; mdck): 8.9 µM

Reference: ChEMBL document CHEMBL4715693, “Synthesis and antiviral properties of novel indole-based thiosemicarbazides and 4-thiazolidinones” (Bioorg Med Chem, 2016)
